Source: ChEMBL document CHEMBL3525995, “CYP3A-mediated generation of aldehyde and hydrazine in atazanavir metabolism” (Drug Metab Dispos, 2011)

How the values were obtained:
[1] = Drug level in wild type mouse urine treated with 50 mg/kg, po atazanavir by LC-MS/MS analysis; assay type: ADME, organism-based; parameters: dose 50 mg/kg, dosed compound name Azazanavir, route oral; details: in vivo
Outline: (§1)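 Wild-type mice (n = 4) got a single oral 50 mg/kg dose and were housed individually in metabolic cages for 18 h, with urine and feces collected. Urine was diluted 1:4 in 50% acetonitrile and centrifuged. Feces were homogenized in water (1 mg/10 μl), mixed 1:1 with acetonitrile and centrifuged twice. Supernatants were analyzed by UPLC-TOFMS, with accurate mass (<10 ppm error) and MS/MS for identification.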

[2] = Drug level in wild type mouse feces treated with 50 mg/kg, po atazanavir by LC-MS/MS analysis; assay type: ADME, organism-based; parameters: dose 50 mg/kg, dosed compound name Azazanavir, route oral; details: in vivo; outline: as §1
Cytochrome P450 3A4 [3] = target: T1, Cytochrome P450 3A4 (Homo sapiens, UniProt P08684); assay: Drug metabolism assessed as human CYP3A4-mediated formation at 50 uM by UPLC-TOFMS system; assay type: ADME; details: recombinant enzyme
T1 sequence (P08684 whole entry): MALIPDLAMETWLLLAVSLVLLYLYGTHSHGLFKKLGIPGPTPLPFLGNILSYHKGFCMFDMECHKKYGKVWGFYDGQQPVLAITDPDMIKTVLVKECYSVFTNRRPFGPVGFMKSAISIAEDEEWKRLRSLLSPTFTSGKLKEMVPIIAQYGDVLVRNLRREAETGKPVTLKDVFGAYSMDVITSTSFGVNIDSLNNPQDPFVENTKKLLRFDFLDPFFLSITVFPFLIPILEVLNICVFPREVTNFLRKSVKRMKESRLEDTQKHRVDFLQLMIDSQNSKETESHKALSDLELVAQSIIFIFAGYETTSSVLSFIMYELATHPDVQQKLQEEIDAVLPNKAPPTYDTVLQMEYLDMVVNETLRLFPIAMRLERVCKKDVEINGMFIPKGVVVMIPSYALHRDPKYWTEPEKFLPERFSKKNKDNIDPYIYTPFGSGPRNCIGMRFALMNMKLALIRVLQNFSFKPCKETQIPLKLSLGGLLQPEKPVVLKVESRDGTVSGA
Outline: (§2)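 Each cDNA-expressed human P450 (CYP1A2, 2A6, 2B6, 2C8, 2C9, 2C19, 2D6, 2E1, 3A4; 2 pmol), plus a control, was incubated in PBS pH 7.4 with 50 μM substrate. After 5 min preincubation at 37°C, 1.0 mM NADPH (final) was added and the reaction ran 30 min with shaking. Ketoconazole (10 μM) was co-incubated as a CYP3A inhibitor, and NADPH-free incubations served as controls. Reactions were quenched with acetonitrile, centrifuged and analyzed by UPLC-TOFMS.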

Liver microsome [4] = assay: Drug metabolism in human liver microsomes treated with 50 uM atazanavir by LC-MS/MS analysis; assay type: ADME
Outline: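 Human liver microsomes (0.5 g protein/l) were incubated in PBS pH 7.4 with 50 μM substrate, in duplicate. After 5 min preincubation at 37°C, 1.0 mM NADPH (final) was added and the reaction ran 30 min with shaking; incubations without NADPH served as controls. Reactions were quenched with equal-volume acetonitrile, centrifuged and analyzed by UPLC-TOFMS.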

Cytochrome P450 2D6 = Cytochrome P450 2D6 (Homo sapiens, UniProt P10635); assay: Drug level assessed as human CYP2D6-mediated compound formation treated with atazanavir at 50 uM by UPLC-TOFMS system; assay type: ADME; details: recombinant enzyme; outline: as §2
Sequence of Cytochrome P450 2D6 (P10635 whole entry): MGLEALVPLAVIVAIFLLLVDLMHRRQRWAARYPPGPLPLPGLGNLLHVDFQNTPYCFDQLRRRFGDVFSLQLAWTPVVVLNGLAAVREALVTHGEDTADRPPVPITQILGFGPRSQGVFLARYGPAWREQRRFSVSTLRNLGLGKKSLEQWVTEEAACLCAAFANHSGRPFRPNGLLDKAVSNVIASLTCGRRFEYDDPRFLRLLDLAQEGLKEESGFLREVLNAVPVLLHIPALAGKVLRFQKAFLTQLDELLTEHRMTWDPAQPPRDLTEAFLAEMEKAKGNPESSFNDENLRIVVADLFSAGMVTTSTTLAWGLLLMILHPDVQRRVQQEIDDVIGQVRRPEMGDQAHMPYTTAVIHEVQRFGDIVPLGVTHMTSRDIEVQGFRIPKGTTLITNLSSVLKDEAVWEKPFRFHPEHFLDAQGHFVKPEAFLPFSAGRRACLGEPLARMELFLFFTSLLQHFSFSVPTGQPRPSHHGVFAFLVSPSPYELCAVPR

Liver microsome [5] = assay: Drug metabolism in human liver microsomes assessed as ((S)-1-{(1S,2S)-1-Benzyl-2-hydroxy-3-[N'-((S)-2-methoxycarbonylamino-3,3-dimethyl-butyryl)-N-(4-pyridin-2-yl-benzyl)-hydrazino]-propylcarbamoyl}-3-hydroxy-2-hydroxymethyl-2-methyl-propyl)-carbamic acid methyl ester formation at 50 uM by LC-MS/MS analysis; details: in vitro
Liver microsome [6] = assay: Drug metabolism in human liver microsomes assessed as ((S)-1-{(1S,2S)-1-Benzyl-2-hydroxy-3-[N'-((S)-2-methoxycarbonylamino-3,3-dimethyl-butyryl)-hydrazino]-propylcarbamoyl}-2,2-dimethyl-propyl)-carbamic acid methyl ester formation at 50 uM by LC-MS/MS analysis; details: in vitro
[7] = Drug excretion in wild type mouse urine assessed as (S)-methyl 3,3-dimethyl-1-oxo-1-(2-(4-(pyridin-2-yl)benzyl)hydrazinyl)butan-2-ylcarbamate formation at 50 mg/kg, po by LC-MS/MS analysis; assay type: ADME, organism-based; parameters: dose 50 mg/kg, dosed compound name Azazanavir, route oral; details: in vivo; outline: as §1
[8] = Drug excretion in wildtype mouse feces assessed as ((S)-1-{(1S,2S)-1-Benzyl-2-hydroxy-3-[N'-((S)-2-methoxycarbonylamino-3,3-dimethyl-butyryl)-N-(4-pyridin-2-yl-benzyl)-hydrazino]-propylcarbamoyl}-3-hydroxy-2,2-dimethyl-propyl)-carbamic acid methyl ester formation at 50 mg/kg, po by LC-MS/MS analysis; assay type: ADME, organism-based; parameters: dose 50 mg/kg, dosed compound name Azazanavir, route oral; details: in vivo; outline: as §1
Liver microsome [9] = assay: Drug metabolism in human liver microsomes assessed as methyl (S)-1-(2-((2S,3S)-3-((S)-2-amino-3,3-dimethylbutanamido)-2-hydroxy-4-phenylbutyl)-2-(4-(pyridin-2-yl)benzyl)hydrazinyl)-3,3-dimethyl-1-oxobutan-2-ylcarbamate formation at 50 uM by LC-MS/MS analysis; details: in vitro
Liver microsome [10] = assay: Drug metabolism in human liver microsomes assessed as methyl (S)-1-((2S,3S)-4-(2-((S)-2-amino-3,3-dimethylbutanoyl)-1-(4-(pyridin-2-yl)benzyl)hydrazinyl)-3-hydroxy-1-phenylbutan-2-ylamino)-3,3-dimethyl-1-oxobutan-2-ylcarbamate formation by LC-MS/MS analysis
[11] = Drug excretion in wildtype mouse urine assessed as {(S)-3-Hydroxy-1-[N'-[(2S,3S)-2-hydroxy-3-((S)-4-hydroxy-2-methoxycarbonylamino-3,3-dimethyl-butyrylamino)-4-phenyl-butyl]-N'-(4-pyridin-2-yl-benzyl)-hydrazinocarbonyl]-2,2-dimethyl-propyl}-carbamic acid methyl ester formation at 50 mg/kg, po by LC-MS/MS analysis; assay type: ADME, organism-based; parameters: dose 50 mg/kg, dosed compound name Azazanavir, route oral; details: in vivo; outline: as §1
Cytochrome P450 3A4 [12] = target: T1, Cytochrome P450 3A4; assay: Drug level assessed as human CYP3A4-mediated (S)-methyl 3,3-dimethyl-1-oxo-1-(2-(4-(pyridin-2-yl)benzyl)hydrazinyl)butan-2-ylcarbamate formation treated with 50 uM atazanavir by UPLC-TOFMS system; assay type: ADME; details: recombinant enzyme; outline: as §2
[13] = Drug excretion in wildtype mouse feces assessed as {(S)-3-Hydroxy-1-[N'-[(2S,3S)-2-hydroxy-3-((S)-4-hydroxy-2-methoxycarbonylamino-3,3-dimethyl-butyrylamino)-4-phenyl-butyl]-N'-(4-pyridin-2-yl-benzyl)-hydrazinocarbonyl]-2,2-dimethyl-propyl}-carbamic acid methyl ester formation at 50 mg/kg, po by LC-MS/MS analysis; assay type: ADME, organism-based; parameters: dose 50 mg/kg, dosed compound name Azazanavir, route oral; details: in vivo; outline: as §1
[14] = Drug excretion in wildtype mouse feces assessed as ((S)-1-{(1S,2S)-1-Benzyl-2-hydroxy-3-[N'-((S)-2-methoxycarbonylamino-3,3-dimethyl-butyryl)-N-(4-pyridin-2-yl-benzyl)-hydrazino]-propylcarbamoyl}-3-hydroxy-2-hydroxymethyl-2-methyl-propyl)-carbamic acid methyl ester formation at 50 mg/kg, po by LC-MS/MS analysis; assay type: ADME, organism-based; parameters: dose 50 mg/kg, dosed compound name Azazanavir, route oral; details: in vivo; outline: as §1
[15] = Drug excretion in wildtype mouse urine assessed as ((S)-1-{(1S,2S)-1-Benzyl-2-hydroxy-3-[N'-((S)-2-methoxycarbonylamino-3,3-dimethyl-butyryl)-N-(4-pyridin-2-yl-benzyl)-hydrazino]-propylcarbamoyl}-3-hydroxy-2-hydroxymethyl-2-methyl-propyl)-carbamic acid methyl ester formation at 50 mg/kg, po by LC-MS/MS analysis; assay type: ADME, organism-based; parameters: dose 50 mg/kg, dosed compound name Azazanavir, route oral; details: in vivo; outline: as §1
[16] = Drug excretion in wildtype mouse feces assessed as ((S)-1-{(1S,2S)-1-Benzyl-2-hydroxy-3-[N'-((S)-2-methoxycarbonylamino-3,3-dimethyl-butyryl)-hydrazino propylcarbamoyl}-2,2-dimethyl-propyl)-carbamic acid methyl ester formation at 50 mg/kg, po by LC-MS/MS analysis; assay type: ADME, organism-based; parameters: dose 50 mg/kg, dosed compound name Azazanavir, route oral; details: in vivo; outline: as §1
[17] = Drug excretion in wildtype mouse urine assessed as ((S)-1-{(1S,2S)-1-Benzyl-2-hydroxy-3-[N'-((S)-2-methoxycarbonylamino-3,3-dimethyl-butyryl)-hydrazino propylcarbamoyl}-2,2-dimethyl-propyl)-carbamic acid methyl ester formation at 50 mg/kg, po by LC-MS/MS analysis; assay type: ADME, organism-based; parameters: dose 50 mg/kg, dosed compound name Azazanavir, route oral; details: in vivo; outline: as §1
[18] = Drug excretion in wild type mouse feces assessed as methyl (S)-1-(2-((2S,3S)-3-((S)-2-amino-3,3-dimethylbutanamido)-2-hydroxy-4-phenylbutyl)-2-(4-(pyridin-2-yl)benzyl)hydrazinyl)-3,3-dimethyl-1-oxobutan-2-ylcarbamate formation at 50 mg/kg, po by LC-MS/MS analysis; assay type: ADME, organism-based; parameters: dose 50 mg/kg, dosed compound name Azazanavir, route oral; details: in vivo; outline: as §1
[19] = Drug excretion in wild type mouse urine assessed as methyl (S)-1-((2S,3S)-4-(2-((S)-2-amino-3,3-dimethylbutanoyl)-1-(4-(pyridin-2-yl)benzyl)hydrazinyl)-3-hydroxy-1-phenylbutan-2-ylamino)-3,3-dimethyl-1-oxobutan-2-ylcarbamate formation at 50 mg/kg, po by LC-MS/MS analysis; assay type: ADME, organism-based; parameters: dose 50 mg/kg, dosed compound name Azazanavir, route oral; details: in vivo; outline: as §1
Liver microsome [20] = assay: Drug metabolism in human liver microsomes assessed as ((S)-1-{(1S,2S)-1-Benzyl-2-hydroxy-3-[N'-((S)-2-methoxycarbonylamino-3,3-dimethyl-butyryl)-N-(4-pyridin-2-yl-benzyl)-hydrazino]-propylcarbamoyl}-3-hydroxy-2,2-dimethyl-propyl)-carbamic acid methyl ester formation at 50 uM by LC-MS/MS analysis; details: in vitro
[21] = Drug excretion in wildtype mouse urine assessed as ((S)-1-{(1S,2S)-1-Benzyl-2-hydroxy-3-[N'-((S)-2-methoxycarbonylamino-3,3-dimethyl-butyryl)-N-(4-pyridin-2-yl-benzyl)-hydrazino]-propylcarbamoyl}-3-hydroxy-2,2-dimethyl-propyl)-carbamic acid methyl ester formation at 50 mg/kg, po by LC-MS/MS analysis; assay type: ADME, organism-based; parameters: dose 50 mg/kg, dosed compound name Azazanavir, route oral; details: in vivo; outline: as §1
[22] = Drug excretion in wild type mouse feces assessed as methyl (S)-1-((2S,3S)-4-(2-((S)-2-amino-3,3-dimethylbutanoyl)-1-(4-(pyridin-2-yl)benzyl)hydrazinyl)-3-hydroxy-1-phenylbutan-2-ylamino)-3,3-dimethyl-1-oxobutan-2-ylcarbamate formation at 50 mg/kg, po by LC-MS/MS analysis; assay type: ADME, organism-based; parameters: dose 50 mg/kg, dosed compound name Azazanavir, route oral; details: in vivo; outline: as §1
[23] = Drug excretion in wild type mouse urine assessed as methyl (S)-1-(2-((2S,3S)-3-((S)-2-amino-3,3-dimethylbutanamido)-2-hydroxy-4-phenylbutyl)-2-(4-(pyridin-2-yl)benzyl)hydrazinyl)-3,3-dimethyl-1-oxobutan-2-ylcarbamate formation at 50 mg/kg, po by LC-MS/MS analysis; assay type: ADME, organism-based; parameters: dose 50 mg/kg, dosed compound name Azazanavir, route oral; details: in vivo; outline: as §1
Liver microsome [24] = assay: Drug metabolism in human liver microsomes assessed as (S)-methyl 3,3-dimethyl-1-oxo-1-(2-(4-(pyridin-2-yl)benzyl)hydrazinyl)butan-2-ylcarbamate formation at 50 uM by LC-MS/MS analysis; details: in vitro
[25] = Drug excretion in wild type mouse assessed as (S)-methyl 3,3-dimethyl-1-oxo-1-(2-(4-(pyridin-2-yl)benzyl)hydrazinyl)butan-2-ylcarbamate formation at 50 mg/kg, po by LC-MS/MS analysis; assay type: ADME, organism-based; parameters: dose 50 mg/kg, dosed compound name Azazanavir, route oral; details: in vivo; outline: as §1

Measured: Compound recovery

COC(=O)N[C@H](C(=O)NNC[C@H](O)[C@H](Cc1ccccc1)NC(=O)[C@@H](NC(=O)OC)C(C)(C)C)C(C)(C)C
metabolite_detected: [1] | [2] | Cytochrome P450 3A4 [3] | Liver microsome [4] | Cytochrome P450 2D6

COC(=O)N[C@H](C(=O)NN(Cc1ccc(-c2ccccn2)cc1)C[C@H](O)[C@H](Cc1ccccc1)NC(=O)[C@@H](NC(=O)OC)C(C)(C)CO)C(C)(C)C
metabolite_detected: [1] | [2] | Liver microsome [4]

COC(=O)N[C@H](C(=O)N[C@@H](Cc1ccccc1)[C@@H](O)CN(Cc1ccc(-c2ccccn2)cc1)NC(=O)[C@@H](NC(=O)OC)C(C)(C)CO)C(C)(C)CO
metabolite_detected: [1] | [2]

COC(=O)N[C@H](C(=O)NN(Cc1ccc(-c2ccccn2)cc1)C[C@H](O)[C@H](Cc1ccccc1)NC(=O)[C@@H](NC(=O)OC)C(C)(CO)CO)C(C)(C)C
metabolite_detected: [1] | [2] | Liver microsome [4]

COC(=O)N[C@H](C(=O)NN(Cc1ccc(-c2ccccn2)cc1)C[C@H](O)[C@H](Cc1ccccc1)NC(=O)[C@@H](N)C(C)(C)C)C(C)(C)C
metabolite_detected: [1] | [2] | Liver microsome [4]

COC(=O)N[C@H](C(=O)N[C@@H](Cc1ccccc1)[C@@H](O)CN(Cc1ccc(-c2ccccn2)cc1)NC(=O)[C@@H](N)C(C)(C)C)C(C)(C)C
metabolite_detected: [1] | [2] | Liver microsome [4]

COC(=O)N[C@H](C(=O)NNCc1ccc(-c2ccccn2)cc1)C(C)(C)C
metabolite_detected: [1] | [2] | Liver microsome [4]

COC(=O)N[C@H](C(=O)N[C@@H](Cc1ccccc1)[C@@H](O)CNN)C(C)(C)C
metabolite_detected: [1] | [2] | Liver microsome [4]

COC(=O)N[C@H](C(=O)N[C@@H](Cc1ccccc1)[C@@H](O)C=O)C(C)(C)C
metabolite_detected: [2]

COC(=O)N[C@H](C(=O)N[C@@H](Cc1ccccc1)[C@@H](O)CN(Cc1ccc(-c2ccccn2)cc1)NC(=O)[C@@H](NC(=O)OC)C(C)(C)C)C(C)(C)C [ATAZANAVIR]
metabolite_detected: Liver microsome [5] | Liver microsome [6] | [7] | [8] | Liver microsome [9] | Liver microsome [10] | [11] | Cytochrome P450 3A4 [12] | [13] | [14] | [15] | [16] | [17] | [18] | [19] | Liver microsome [20] | [21] | [22] | [23] | Liver microsome [24] | [25]
